ChEMBL document CHEMBL3044720, “Phytotoxic Eremophilanes from Ligularia macrophylla” (J Agric Food Chem, 2007)
Active and inactive are the calls of the source. No cut-off for these calls is given here.

What follows are compounds tested on Lactuca sativa (assay: Phytotoxic activity against Lactuca sativa (lettuce) seeds assessed as inhibition of germination at 100 uM at 26 degC measured 7 days post-drug dose).
Format: functional, organism-based
Summary of the method: (§1)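 Each well held 5 mg lettuce or 10 mg bentgrass seed plus 250 µL of compound in water with 3% acetone final; acetone/water controls were included. Sealed plates were kept at 26 °C under continuous light (173 µmol/m²/s). Germination was rated visually on a 0–5 scale (0 = no effect, 5 = no germination/growth) against controls, after 7 days for lettuce and 12 days for bentgrass.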

Which inhibition does the source give for C=C1COC(=O)[C@@]12C[C@H]1CC[C@@H](OC(=O)/C(C)=C\C)[C@H](C)C1(C)C2 (single isomer, unassigned) here?
Its inhibition is “inactive”.

With CC1=C2C3OC(=O)[C@H]4CCC[C@H](C[C@@H]2OC1=O)[C@]34C (single isomer, unassigned) as the compound, how does the inhibition read?
Its inhibition is “inactive”.

Which inhibition does the source give for CCCCC/C=C\C/C=C\CCCCCCCC(=O)O [LINOLEIC ACID] here?
The inhibition was “inactive”.

The compounds below were run on Agrostis stolonifera (assay: Phytotoxic activity against Agrostis stolonifera seeds assessed as inhibition of germination at 10 uM at 26 degC measured 12 days post-drug dose).
Format: functional, organism-based
Summary of the method: as §1

Which inhibition does the source give for C=C1COC(=O)[C@@]12C[C@H]1CC[C@@H](OC(=O)/C(C)=C\C)[C@H](C)C1(C)C2 (single isomer, unassigned) here?
Its inhibition is “inactive”.

CC1=C2C3OC(=O)[C@H]4CCC[C@H](C[C@@H]2OC1=O)[C@]34C (single isomer, unassigned) was tested. Which inhibition did it give?
The inhibition was “inactive”.

For CCCCC/C=C\C/C=C\CCCCCCCC(=O)O [LINOLEIC ACID], which inhibition is on record?
Its inhibition is “inactive”.

These compounds were tested on Agrostis stolonifera (assay: Phytotoxic activity against Agrostis stolonifera seeds assessed as inhibition of germination at 1000 uM at 26 degC measured 12 days post-drug dose).
Format: functional, organism-based
Summary of the method: as §1

How did the inhibition turn out when CC1=C2C3OC(=O)[C@H]4CCC[C@H](C[C@@H]2OC1=O)[C@]34C (single isomer, unassigned) was run?
The inhibition was “Active”.

These compounds were tested on Lactuca sativa (assay: Phytotoxic activity against Lactuca sativa (lettuce) seeds assessed as inhibition of germination at 1 uM at 26 degC measured 7 days post-drug dose).
Format: functional, organism-based
Summary of the method: as §1

With C=C1COC(=O)[C@@]12C[C@H]1CC[C@@H](OC(=O)/C(C)=C\C)[C@H](C)C1(C)C2 (single isomer, unassigned) as the compound, how does the inhibition read?
Its inhibition is “inactive”.

With CC1=C2C3OC(=O)[C@H]4CCC[C@H](C[C@@H]2OC1=O)[C@]34C (single isomer, unassigned) as the compound, how does the inhibition read?
Its inhibition is “inactive”.

Which inhibition does the source give for CCCCC/C=C\C/C=C\CCCCCCCC(=O)O [LINOLEIC ACID] here?
Its inhibition is “inactive”.

The compounds below were run on Coptotermes formosanus (assay: Antitermite activity against greater than third-instar stage of Coptotermes formosanus workers/1 soldier in compound-pretreated filter paper assessed as mortality at 0.5% at 26 degC after 13 days (reference value: 3.8 +/-4.8%)).
Format: functional
Summary of the method: (§2)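 Test material in acetone (100 µL) was blotted onto 2.5 cm filter paper discs, dried several hours, then moistened with 100 µL water. Each dish held 20 workers (third instar or greater) and two soldiers. Dishes were kept at ca. 100% RH and 26 °C, with water-only controls. Four replicates came from different colonies. Mortality was scored daily for 3 weeks, reported as mean and SD, and compared by ANOVA with Fisher LSD (P < 0.05).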

For C=C1COC(=O)[C@@]12C[C@H]1CC[C@@H](OC(=O)/C(C)=C\C)[C@H](C)C1(C)C2 (single isomer, unassigned), which mortality is on record?
The mortality was 2.5%.

CCCCC/C=C\C/C=C\CCCCCCCC(=O)O [LINOLEIC ACID] was tested. Which mortality did it give?
The mortality was 5%.

Each compound was assayed on Coptotermes formosanus (assay: Antitermite activity against greater than third-instar stage of Coptotermes formosanus workers/1 soldier in compound-pretreated filter paper assessed as mortality at 0.5% at 26 degC after 1 day (reference value: 0%)).
Format: functional
Summary of the method: as §2

For C=C1COC(=O)[C@@]12C[C@H]1CC[C@@H](OC(=O)/C(C)=C\C)[C@H](C)C1(C)C2 (single isomer, unassigned), which mortality is on record?
Its mortality is 0%.

Which mortality does the source give for CCCCC/C=C\C/C=C\CCCCCCCC(=O)O [LINOLEIC ACID] here?
The mortality was 2.5%.

Each compound was assayed on Agrostis stolonifera (assay: Phytotoxic activity against Agrostis stolonifera seeds assessed as inhibition of germination at 100 uM at 26 degC measured 12 days post-drug dose).
Format: functional, organism-based
Summary of the method: as §1

For C=C1COC(=O)[C@@]12C[C@H]1CC[C@@H](OC(=O)/C(C)=C\C)[C@H](C)C1(C)C2 (single isomer, unassigned), which inhibition is on record?
Its inhibition is “inactive”.

For CC1=C2C3OC(=O)[C@H]4CCC[C@H](C[C@@H]2OC1=O)[C@]34C (single isomer, unassigned), which inhibition is on record?
Its inhibition is “inactive”.

For CCCCC/C=C\C/C=C\CCCCCCCC(=O)O [LINOLEIC ACID], which inhibition is on record?
The inhibition was “inactive”.

The compounds below were run on Coptotermes formosanus (assay: Antitermite activity against greater than third-instar stage of Coptotermes formosanus workers/1 soldier in compound-pretreated filter paper assessed as mortality at 0.5% at 26 degC after 21 days (reference value: 3.8 +/-4.8%)).
Format: functional
Summary of the method: as §2

C=C1COC(=O)[C@@]12C[C@H]1CC[C@@H](OC(=O)/C(C)=C\C)[C@H](C)C1(C)C2 (single isomer, unassigned) was tested. Which mortality did it give?
The mortality was 2.5%.

How did the mortality turn out when CCCCC/C=C\C/C=C\CCCCCCCC(=O)O [LINOLEIC ACID] was run?
The mortality was 6.3%.

The compounds below were run on Cucumis sativus (assay: Inhibition of photosynthetic electron transport rate in Cucumis sativa Straight Eight (cucumber) cotyledons assessed as chlorophyll fluorescence at 10 uM at 22 degC measured at 2 to 24 hr post-drug treatment under constant light by fluorometer analysis).
Format: functional, organism-based
Summary of the method: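 Cotyledon discs (8 mm) were cut from 6-day-old plants. Induced variable chlorophyll fluorescence was read on a pulse-modulated fluorometer before each disc was placed in 1 mL of 0.1% Tween 20, with or without treatment; the solvent control was 0.1% acetone. Discs were kept at 22 °C under continuous light and read again at 2, 4, 8 and 24 h. Each treatment was run in triplicate.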

How did the inhibition turn out when CCNc1nc(Cl)nc(NC(C)C)n1 was run?
Its inhibition is “inactive”.

The compounds below were run on Colletotrichum gloeosporioides (assay: Antifungal activity against Colletotrichum gloeosporioides assessed as growth inhibition at 10 ug after 4-5 days by direct bioautography).
Format: functional, organism-based
Summary of the method: (§3)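 Direct TLC bioautography against strawberry-anthracnose Colletotrichum isolates grown on PDA at 24 ± 2 °C under a 12 h photoperiod. Conidia were harvested from 7–10-day cultures and filtered. Developed plates carrying 10 µg/spot were sprayed with 10^5 spores/mL and held in a moisture chamber for 4 days at 26 °C with a 12 h photoperiod. Zone diameters were measured 4–5 days after treatment.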

How did the “growth inhibition (GI)” value turn out when CCCCC/C=C\C/C=C\CCCCCCCC(=O)O [LINOLEIC ACID] was run?
Its value is “inactive”.

Each compound was assayed on Colletotrichum acutatum (assay: Antifungal activity against Colletotrichum acutatum assessed as diameter of growth inhibitory zone at 10 ug after 4-5 days by direct bioautography).
Format: functional
Summary of the method: as §3

With CCCCC/C=C\C/C=C\CCCCCCCC(=O)O [LINOLEIC ACID] as the compound, how does the Activity read?
The Activity was 2.9 mm.

These compounds were tested on Lactuca sativa (assay: Phytotoxic activity against Lactuca sativa (lettuce) seeds assessed as inhibition of germination at 10 uM at 26 degC measured 7 days post-drug dose).
Format: functional, organism-based
Summary of the method: as §1

C=C1COC(=O)[C@@]12C[C@H]1CC[C@@H](OC(=O)/C(C)=C\C)[C@H](C)C1(C)C2 (single isomer, unassigned) was tested. Which inhibition did it give?
The inhibition was “inactive”.

How did the inhibition turn out when CC1=C2C3OC(=O)[C@H]4CCC[C@H](C[C@@H]2OC1=O)[C@]34C (single isomer, unassigned) was run?
Its inhibition is “inactive”.

With CCCCC/C=C\C/C=C\CCCCCCCC(=O)O [LINOLEIC ACID] as the compound, how does the inhibition read?
The inhibition was “inactive”.

The compounds below were run on Lemna aequinoctialis (assay: Phytotoxic activity against three-frond Lemna paucicostata colonies assessed as growth inhibition at 100 uM after 4 days).
Format: functional, organism-based
Summary of the method: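 Hoagland medium at pH 5.5 was filter-sterilized, with compound added in acetone or EtOH (1% final); tested range 100 to 0.1 µM. Two three-frond colonies from 4–5-day-old stock cultures were placed per well. Total frond area was imaged on days 0–4, and % increase was taken relative to day 0. IC50 came from a four-parameter logistic fit in R drc.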

C=C1COC(=O)[C@@]12C[C@H]1CC[C@@H](OC(=O)/C(C)=C\C)[C@H](C)C1(C)C2 (single isomer, unassigned) was tested. Which “growth inhibition (GI)” value did it give?
The value was “inactive”.

Which “growth inhibition (GI)” value does the source give for CC1=C2C3OC(=O)[C@H]4CCC[C@H](C[C@@H]2OC1=O)[C@]34C (single isomer, unassigned) here?
The value was “inactive”.

What follows are compounds tested on Coptotermes formosanus (assay: Antitermite activity against greater than third-instar stage of Coptotermes formosanus workers/1 soldier in compound-pretreated filter paper assessed as filter paper consumption at 0.5% at 26 degC after 21 days (reference value: 41.4 +/-5.6 mg)).
Format: functional

With C=C1COC(=O)[C@@]12C[C@H]1CC[C@@H](OC(=O)/C(C)=C\C)[C@H](C)C1(C)C2 (single isomer, unassigned) as the compound, how does the Activity read?
Its Activity is 40 mg.

Which Activity does the source give for CCCCC/C=C\C/C=C\CCCCCCCC(=O)O [LINOLEIC ACID] here?
The Activity was 44.6 mg.

These compounds were tested on Colletotrichum fragariae (assay: Antifungal activity against Colletotrichum fragariae assessed as growth inhibition at 10 ug after 4-5 days by direct bioautography).
Format: functional, organism-based
Summary of the method: as §3

How did the “growth inhibition (GI)” value turn out when CCCCC/C=C\C/C=C\CCCCCCCC(=O)O [LINOLEIC ACID] was run?
The value was “inactive”.

Each compound was assayed on Agrostis stolonifera (assay: Phytotoxic activity against Agrostis stolonifera seeds assessed as inhibition of germination at 1 uM at 26 degC measured 12 days post-drug dose).
Format: functional, organism-based
Summary of the method: as §1

For C=C1COC(=O)[C@@]12C[C@H]1CC[C@@H](OC(=O)/C(C)=C\C)[C@H](C)C1(C)C2 (single isomer, unassigned), which inhibition is on record?
Its inhibition is “inactive”.

How did the inhibition turn out when CC1=C2C3OC(=O)[C@H]4CCC[C@H](C[C@@H]2OC1=O)[C@]34C (single isomer, unassigned) was run?
The inhibition was “inactive”.

CCCCC/C=C\C/C=C\CCCCCCCC(=O)O [LINOLEIC ACID] was tested. Which inhibition did it give?
Its inhibition is “inactive”.

The compounds below were run on Lactuca sativa (assay: Phytotoxic activity against Lactuca sativa (lettuce) seeds assessed as inhibition of germination at 1000 uM at 26 degC measured 7 days post-drug dose).
Format: functional, organism-based
Summary of the method: as §1

Which inhibition does the source give for CCCCC/C=C\C/C=C\CCCCCCCC(=O)O [LINOLEIC ACID] here?
The inhibition was “inactive”.

The compounds below were run on Coptotermes formosanus (assay: Antitermite activity against greater than third-instar stage of Coptotermes formosanus workers/1 soldier in compound-pretreated filter paper assessed as mortality at 0.5% at 26 degC after 6 days (reference value: 2.5 +/-5%)).
Format: functional
Summary of the method: as §2

With C=C1COC(=O)[C@@]12C[C@H]1CC[C@@H](OC(=O)/C(C)=C\C)[C@H](C)C1(C)C2 (single isomer, unassigned) as the compound, how does the mortality read?
Its mortality is 2.5%.

Which mortality does the source give for CCCCC/C=C\C/C=C\CCCCCCCC(=O)O [LINOLEIC ACID] here?
Its mortality is 3.8%.
